Active and inactive are the calls of the source.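 The calls were made as follows: active = inhibitors whose fitted half-maximal dose is at most ten times the top tested dose; inconclusive = flat curve with 30 to 70% inhibition, or a poor fit; inactive = the rest.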
System: SK-MEL-5 TRPM1 promoter luciferase reporter, 24 h
Assay: suppression of TRPM1 promoter luciferase signal, dose response, MITF project, SK-MEL-5 cells, dry powder samples (AID 540348)
Conditions: not given
How it was run: (§1)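 Doses – dry-powder compounds tested as a dose series · System – SK-MEL-5 melanoma cells with stable TRPM1 promoter–luciferase reporter · Medium – DMEM lacking phenol red, supplemented with 10% iFBS · Times – cells plated day before, 24 h compound exposure, 37 °C · Technique – Steady-Glo luminescence after 5 min at room temperature, 0.5 s per well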

Row | Compound | AC50 [µM]
1 | O=c1c(Cl)c2oc3ccccc3nc-2c2ccccc12 | 6.17
2 | CCN1c2ccccc2NC2N=C(OC)C(c3ccccc3)C21 (centres undefined) | 0.808
3 | CC1(C)CC(NC(=O)c2ccc(Cl)c(S(=O)(=O)N(Cc3ccccc3)c3ccccc3)c2)CC(C)(C)N1 | 6.34
4 | COc1ccc(S(=O)(=O)N(C(C)=O)c2ccc(OC(C)=O)c3ccccc23)cc1[N+](=O)[O-] | 2.87
5 | O=C(Nc1ccc(-c2nc3ncccc3o2)cc1)c1ccc([N+](=O)[O-])o1 | 8.55
6 | COc1cc2c(cc1OC)C(c1ccccc1)N(C(=O)CCl)CC2 (centres undefined) | 5.19
7 | O=C(Nc1ccc(N2CCN(C(=O)c3ccccc3)CC2)cc1)c1ccc([N+](=O)[O-])o1 | 9.85
8 | C=CCNC1=C(Cl)C(=O)c2ccccc2C1=O | 0.905
9 | O=C(Cn1ncc(Cl)c(Cl)c1=O)N1CCc2ccccc21 | 4.69
10 | Cc1cc(C(C)(C)C)cc(C)c1Cn1c2[n+](c3ccc(C(F)(F)F)cc31)CCCCC2 | 9.42
11 | Cc1ccc(C(C)C)c(OCc2nn(CC(=O)c3ccc(Cl)cc3)c3[n+]2CCCCC3)c1 | 13.8
12 | COc1cc(/C=N/NC(N)=O)c(Br)cc1OCC(=O)Nc1ccccc1C | 17.7
13 | CCN1CCN(C2=C(NS(=O)(=O)c3ccc(Br)cc3)C(=O)c3ccccc3C2=O)CC1 | 2.09
14 | CC1CCN(CC(CS(=O)(=O)c2ccc([N+](=O)[O-])cc2)N2CCC(C)CC2)CC1 (centres undefined) | 5.58
15 | CC(C)C(CCNC1CCN(C)CC1)c1ccc(Cl)cc1 (centres undefined) | 10.6
16 | CN(C)CCCNC(=O)/C(=C\c1ccc(-c2ccc(Br)cc2)o1)NC(=O)c1ccccc1 | 12.2
17 | CC1CCCCC1NC(=O)/C(C#N)=C/C=C/c1ccccc1[N+](=O)[O-] (centres undefined) | 7.3
18 | O=C(CNc1cccc2ccccc12)N/N=C/c1ccc([N+](=O)[O-])o1 | 2.42
19 | O=C(COc1ccccc1)N/N=C/c1ccc([N+](=O)[O-])o1 | 2.6
20 | Cc1nc2ccccc2n1/N=C/c1ccc([N+](=O)[O-])s1 | 2.88
21 | Cc1ccc(C(=O)N/N=C/c2ccc([N+](=O)[O-])s2)cc1 | 5.75

System: not listed separately
Assay: as above
Conditions: SK-MEL-5 TRPM1 promoter luciferase reporter, 24 h; at 35 µM (top of the series)
How it was run: as §1

Row | Compound | activity change, negative = inhibition
22 | CCN(CC)CCNC(=O)c1c(C)n(-c2ccccc2)c2cc(Br)c(OC)cc12 | -94.1% (inactive)
23 | CC1CN(C(=O)CCC(=O)NCCCN2CCC(Cc3ccccc3)CC2)c2cc(Cl)ccc2O1 (centres undefined) | -105% (inactive)
24 | N=c1n(CCN2CCCC2)c2ccccc2n1CC(O)c1ccc(Cl)c(Cl)c1 (centres undefined) | -109% (inactive)
25 | Cc1oc(-c2ccc(Cl)cc2)nc1CN1CCC(C(=O)NCCCN2CCCC(C)C2)CC1 (centres undefined) | -104% (inactive)
26 | Cc1ccc(C(O)(c2ccc(C)c(C)c2)C2CN3CCC2CC3)cc1C (centres undefined) | -51% (inactive)
27 | CC1=NNC(=O)/C1=C\c1cn(-c2ccccc2)nc1-c1ccc(F)cc1 | -106% (inactive)
28 | CCN1CCCC1CNC(=O)c1ccc2c(c1)NC(=O)/C(=C\c1ccc(C)cc1)S2 (centres undefined) | -106% (inactive)
29 | Cc1[nH]c2ccccc2c1C(=O)CCl | -106% (inactive)
